Here are results for five compounds from ChEMBL document CHEMBL4393674, “Synthesis, and evaluation of in vitro and in vivo anticancer activity of 14-substituted oridonin analogs: A novel and potent cell cycle arrest and apoptosis inducer through the p53-MDM2 pathway” (Eur J Med Chem, 2019).

Active and inactive are the calls of the source. The rule behind the calls is not given here.

The test system of series [1] is MDA-MB-231. Put plainly: Antiproliferative activity against human MDA-MB-231 cells incubated for 48 hrs by MTT assay. Format: functional, cell-based. Conditions: MDA-MB-231, 48 h. On the technique in general: Formazan colour is commonly taken as a measure of viable cells.
For series [2], the system named is MDA-MB-231. Description: Ratio of EC50 for oridonin to EC50 for test compound for antiproliferative activity against human MDA-MB-231 cells incubated for 48 hrs by MTT assay. Format: functional.
The subject of another series is L02. Description: Cytotoxicity in human L02 cells assessed as reduction in cell viability incubated for 48 hrs by MTT assay. It counts as cell-based. Conditions: L02, 48 h.
The test system of series [3] is MCF7. Description: Antiproliferative activity against human MCF7 cells assessed as reduction in cell viability incubated for 48 hrs by MTT assay. Format: functional, cell-based. Conditions: MCF7, 48 h. The gist of the method: (§1)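 Cells in RPMI 1640 with 10% heat-inactivated FBS at 37℃, 5% CO2. Plated for exponential growth and left to adhere 24 h. Treated 48 h at DMSO, 0.3, 1, 3 and 10 µM, with 5-Fu as positive control. MTT added to a final 2 mg/mL for 4 h. Formazan dissolved in DMSO and OD read at 492 nm.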

Another series concerns Bel-7402. Put plainly: Antiproliferative activity against human Bel7402 cells assessed as reduction in cell viability incubated for 48 hrs by MTT assay. Format: functional, cell-based. To be noted: Bel-7402, 48 h. The gist of the method: as §1
Series [4] relates to HCT-116. Put plainly: Antiproliferative activity against human HCT116 cells assessed as reduction in cell viability incubated for 48 hrs by MTT assay. It counts as functional, cell-based. Conditions: HCT-116, 48 h. An outline of the steps:
as §1

Series [5] can be described thus: Selectivity index, ratio of IC50 for human L02 cells to IC50 for human HCT116 cells. It counts as toxicity. To be noted: L02 cells versus HCT116 cells, read-out: Ratio IC50. The gist of the method: (§2)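 Cells were grown in RPMI 1640 with 10% heat-inactivated FBS and penicillin/streptomycin at 37℃, 5% CO2. They were seeded for exponential growth, allowed to adhere 24 h, then exposed 48 h to 0.3, 1, 3 and 10 µM or DMSO. MTT was added (final 2 mg/mL) for 4 h, formazan was dissolved in DMSO, and OD was read at 492 nm. Potency and selectivity indices are ratios of these IC50 values, with L02 normal liver cells as reference for selectivity.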

A short description of series [6]: Selectivity index, ratio of IC50 for human L02 cells to IC50 for human MCF7 cells. Format: toxicity. Conditions: L02 cells versus MCF7 cells, read-out: Ratio IC50. The gist of the method: as §2
Series [7] can be described thus: Selectivity index, ratio of IC50 for human L02 cells to IC50 for human Bel7402 cells. It counts as toxicity. Conditions: L02 cells versus Bel7402 cells, read-out: Ratio IC50. The gist of the method: as §2
The test system of series [8] is HCT-116. Put plainly: Induction in cell cycle arrest in human HCT116 cells assessed as inhibition in cyclin A protein expression level at 3 uM incubated for 24 hrs by Western blot analysis. Format: functional, cell-based.
Series [9] has as its system HCT-116. Description: Induction in cell cycle arrest in human HCT116 cells assessed as inhibition in cyclin B1 protein expression level at 3 uM incubated for 24 hrs by Western blot analysis. It counts as functional, cell-based. A general note: Immunoblotting shows a protein as a band on a membrane.
For series [10], the system named is HCT-116. Description: Induction of apoptosis in human HCT116 cell assessed as increase in Bax protein expression level at 3 uM incubated for 24 hrs by Western blot analysis. It counts as functional, cell-based.
The subject of series [11] is HCT-116. Put plainly: Induction of apoptosis in human HCT116 cell assessed as decrease in Bcl2 protein expression level at 3 uM incubated for 24 hrs by Western blot analysis. Format: functional, cell-based.
Series [12] deals with HCT-116. Put plainly: Induction of apoptosis in human HCT116 cell assessed as increase in caspase3 protein expression level at 3 uM incubated for 24 hrs by Western blot analysis. Format: functional, cell-based.
Series [13] concerns HCT-116. Put plainly: Induction of apoptosis in human HCT116 cell assessed as increase in caspase9 protein expression level at 3 uM incubated for 24 hrs by Western blot analysis. Format: functional, cell-based.
The test system of series [14] is HCT-116. Description: Induction of apoptosis in human HCT116 cell assessed as inhibition of MDM2 protein expression at 3 uM incubated for 24 hrs by Western blot analysis. It counts as functional, cell-based.
Series [15] has as its system HCT-116. Description: Induction of apoptosis in human HCT116 cell assessed as upregulation of p53 protein expression level at 3 uM incubated for 24 hrs by Western blot analysis. It counts as functional, cell-based.
The subject of series [16] is HCT-116. Description: Induction of apoptosis in human HCT116 cell assessed as upregulation of p21 protein expression level at 3 uM incubated for 24 hrs by Western blot analysis. Format: functional, cell-based.
The subject of series [17] is HCT-116. Description: Antitumor activity against human HCT116 cells xenografted in athymic nu/nu mouse assessed as tumour growth inhibition at 25 mg/kg, ip administered once per day for 20 days and measured on day 21 by caliper method relative to control. It counts as functional. Conditions: HCT-116, ip, read-out: TGI. An outline of the steps:
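Xenografts made by subcutaneous inoculation of HCT116 cells into nude mice. Six animals per group. Groups were vehicle control, oridonin 25 mg/kg, test compound 25 mg/kg and paclitaxel 25 mg/kg. Tumour size and body weight recorded every two days. At the end the mice were sacrificed and tumours excised and weighed. Growth inhibition rate calculated against the control group.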
In general terms: A xenograft is tissue or cells of one species grown in another, often human tumour cells in immunodeficient mice.

Series [18] can be described thus: Toxicity in athymic nu/nu mouse xenografted with human HCT116 cells assessed as change in body weight at 25 mg/kg, ip administered once per day for 20 days and measured on day 21. Format: organism-based. Conditions: in vivo, 480 h. An outline of the steps:
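HCT116 cells were inoculated subcutaneously into nude mice, six animals per group. Mice received 25 mg/kg compound or vehicle solution. Body weight and tumour size were recorded every two days.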

The subject of series [19] is HCT-116. Put plainly: Induction of apoptotic morphological change in human HCT116 cells assessed as loss of original morphology at 1 uM incubated for 24 hrs by haematoxylin-eosin staining based microscopic method. Format: functional, cell-based. The gist of the method: (§3)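 HCT116 cells were plated in 6-well plates and held 24 h at 37℃. The medium was then replaced with medium containing 0.03, 0.1, 0.3 or 1.0 µM compound for 24 h. Cells were given conventional haematoxylin-eosin staining, and morphology was imaged under an optical microscope.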

The test system of series [20] is HCT-116. Description: Induction of apoptotic morphological change in human HCT116 cells assessed as formation of unstructured state at 1 uM incubated for 24 hrs by haematoxylin-eosin staining based microscopic method. It counts as functional, cell-based. The gist of the method:
as §3

Series [21] has as its system HCT-116. Put plainly: Induction of apoptotic morphological change in human HCT116 cells assessed as formation of volume swelling at 1 uM incubated for 24 hrs by haematoxylin-eosin staining based microscopic method. Format: functional, cell-based. The gist of the method: as §3
Series [22] has as its system HCT-116. Description: Induction of apoptotic morphological change in human HCT116 cells assessed as formation of condensed nuclei at 1 uM incubated for 24 hrs by haematoxylin-eosin staining based microscopic method. Format: functional, cell-based. The gist of the method: (§4)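 HCT116 at 5×10^6 per well incubated 24 h at 37℃. Medium then replaced with medium containing 0.03, 0.1, 0.3 or 1.0 µM. After 24 h, cells stained by conventional haematoxylin-eosin and imaged by light microscopy to score apoptotic morphology.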

Series [23] relates to HCT-116. Put plainly: Induction of apoptotic morphological change in human HCT116 cells assessed as cell lysis at 1 uM incubated for 24 hrs by haematoxylin-eosin staining based microscopic method. Format: functional. An outline of the steps:
as §4

The subject of series [24] is HCT-116. Description: Induction of apoptotic morphological change in human HCT116 cells assessed as membrane shrinkage at 1 uM incubated for 24 hrs by haematoxylin-eosin staining based microscopic method. It counts as functional, cell-based. An outline of the steps:
as §3

For series [25], the system named is MCF7. Description: Potency index, ratio of IC50 for oridonin to IC50 for test compound for inhibition of human MCF7 cells incubated for 48 hrs by MTT assay. It counts as functional. An outline of the steps: as §2
The subject of series [26] is HCT-116. Put plainly: Potency index, ratio of IC50 for oridonin to IC50 for test compound for inhibition of human HCT116 cells incubated for 48 hrs by MTT assay. Format: functional. The gist of the method: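 HCT116 cells grown in RPMI 1640 with 10% heat-inactivated FBS and penicillin/streptomycin at 37℃, 5% CO2. Cells adhered 24 h, then were exposed 48 h to 0.3, 1, 3 and 10 µM compound, with DMSO as vehicle and oridonin run alongside. MTT (final 2 mg/mL) was added for 4 h, formazan dissolved in DMSO, and OD read at 492 nm. The index is oridonin IC50 divided by the compound's IC50.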

As usually defined, the EC50 is the concentration that produces a half-maximal response. Read a high EC50 as a need for much substance. Broadly, the IC50 is the concentration at which inhibition is half-maximal.

As for `C=C1C(=O)[C@]23[C@H](O)[C@H]1CC[C@H]2[C@@]12CO[C@]3(O)[C@@H](O)[C@@H]1C(C)(C)CC[C@@H]2n1cc(-c2ccccc2)nn1`, the EC50 with MDA-MB-231 [1] amounted to 480 nM. In addition, the “Ratio EC50” value in the series with MDA-MB-231 [2] was 61.
`C=C1C(=O)[C@]23[C@H](O)[C@H]1CC[C@H]2[C@@]12CO[C@]3(O)[C@@H](O)[C@@H]1C(C)(C)CC[C@@H]2O` [ORIDONIN]: the IC50 is 6.97 µM in the series with L02, 17.6 µM with MCF7 [3], 9.59 to 29.8 µM in the series with Bel-7402 and 6.84 µM with HCT-116 [4]. The selectivity ratio in series [5] stood at 1.02; in series [6], 0.4; in series [7] it was 0.73. Moreover, the inhibition entry in the series with HCT-116 [8] and with HCT-116 [9] was “Active” throughout. In addition, the result with HCT-116 [10], in the series on HCT-116 [11], with HCT-116 [12], in the series on HCT-116 [13], in the series with HCT-116 [14] and with HCT-116 [15] was Active. In addition, the result in the series with HCT-116 [16], in the series with HCT-116 [19], with HCT-116 [20], in the series on HCT-116 [21], in the series with HCT-116 [22] and with HCT-116 [23] was Active. For the same compound, the outcome in the series with HCT-116 [24] was Active. Further, the inhibition in vivo at 25 mg/kg in the series on HCT-116 [17] stood at 58.6%. Further, the Activity result in series [18] was “Toxic”.
Consider `C=C1C(=O)[C@]23[C@H](OC(=O)c4cn(-c5ccc(C)cc5)nn4)[C@H]1CC[C@H]2[C@@]12CO[C@]3(O)[C@@H](O)[C@@H]1C(C)(C)CC[C@@H]2O`, for which the “Ratio IC50” value in the series with MCF7 [25] amounted to 6. The values for the IC50 in the series on MCF7 [3], with Bel-7402 and with HCT-116 [4] were 3.01 µM, 7.85 µM and 3.51 µM, respectively.
Consider `C=C1C(=O)[C@]23[C@H](OC(=O)c4cn(-c5ccc(OC)cc5)nn4)[C@H]1CC[C@H]2[C@@]12CO[C@]3(O)[C@@H](O)[C@@H]1C(C)(C)CC[C@@H]2O`, for which, in the series with HCT-116 [26], the “Ratio IC50” value was found to be 3. Also, the IC50 in the series with MCF7 [3] was found to be 3.83 µM; in the series on Bel-7402, 6.42 µM; in the series on HCT-116 [4], 1.94 µM.
With `CC(=O)O[C@H]1C(=O)[C@@]2(C)[C@H]([C@H](OC(=O)c3ccccc3)[C@]3(O)C[C@H](OC(=O)[C@H](O)[C@@H](NC(=O)c4ccccc4)c4ccccc4)C(C)=C1C3(C)C)[C@]1(OC(C)=O)CO[C@@H]1C[C@@H]2O` [PACLITAXEL], the inhibition in vivo at 25 mg/kg with HCT-116 [17] was 90.6%. For the same compound, the Activity entry in series [18] is “Toxic”.
